Data reported in ChEMBL document CHEMBL1799942, “Design, synthesis and antifungal activities of novel 1,2,4-triazole derivatives” (2011).
In brackets after ≈: the same amount, converted by molar mass.

Key:
Type in all cases: functional
Aspergillus fumigatus = assay: Antifungal activity against Aspergillus fumigatus after 7 days by micro-broth dilution method; conditions: 168 h
Procedure, shortened: (§1)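 Broth microdilution following the NCCLS yeast reference method (M27-A2), run on clinical isolates of filamentous fungi. Compounds were dissolved in DMSO, serially diluted in growth medium, inoculated and incubated at 35 °C. Growth was read at 7 days. MIC80 is the first well with about 80% less growth than the drug-free well.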

Trichophyton rubrum = assay: Antifungal activity against Trichophyton rubrum after 7 days by micro-broth dilution method; conditions: 168 h; procedure, shortened: as §1
Nannizzia gypsea = assay: Antifungal activity against Microsporum gypseum after 7 days by micro-broth dilution method; conditions: 168 h; procedure, shortened: as §1
[1] = Antifungal activity against Fonsecaea compacta by micro-broth dilution method; procedure, shortened: as §1
Candida parapsilosis = assay: Antifungal activity against Candida parapsilosis ATCC 0306392 by micro-broth dilution method; conditions: Lodderomyces parapsilosis
Procedure, shortened: (§2)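 Micro-broth dilution per NCCLS M27-A2. The C. parapsilosis strain is the ATCC 0306392 quality-control standard tested in each assay; the C. tropicalis strain is a clinical isolate. Compounds were in DMSO, serially diluted in growth medium, inoculated and incubated at 35 °C. MIC80 is the first well with about 80% growth reduction relative to the drug-free well.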

Candida tropicalis = assay: Antifungal activity against Candida tropicalis by micro-broth dilution method; procedure, shortened: as §2
Cryptococcus neoformans = assay: Antifungal activity against Cryptococcus neoformans ATCC BLS108 after 72 hrs by micro-broth dilution method; conditions: ATCC BLS108, 72 h
Procedure, shortened: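 NCCLS M27-A2 microdilution on the ATCC BLS108 quality-control strain, tested in every assay. Compounds were taken up in DMSO, serially diluted in growth medium, inoculated and incubated at 35 °C. Growth was scored at 72 h. MIC80 is the first well with about 80% lower growth than the drug-free control well.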

Candida albicans = assay: Antifungal activity against Candida albicans ATCC Y0109 after 24 hrs by micro-broth dilution method; conditions: ATCC Y0109, 24 h
Procedure, shortened: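 Micro-broth dilution per NCCLS M27-A2 on the quality-control standard strain ATCC Y0109, included in each assay. Compounds were dissolved in DMSO, serially diluted in growth medium, inoculated and incubated at 35 °C, with growth read at 24 h. MIC80 is the first well showing roughly 80% growth reduction versus the drug-free well.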

SMILES: CC(=O)N1CCN(c2ccc(OCC3COC(Cn4ccnc4)(c4ccc(Cl)cc4Cl)O3)cc2)CC1 (configuration not stated) [KETOCONAZOLE]
- MIC80 (Aspergillus fumigatus): 1 µg/mL (≈ 1.88 µM)
- MIC80 (Trichophyton rubrum): 0.0625 µg/mL (≈ 0.118 µM)
- MIC80 (Nannizzia gypsea): 0.0039 µg/mL (≈ 0.00734 µM)
- MIC80 [1]: 0.0625 µg/mL (≈ 0.118 µM)
- MIC80 (Candida parapsilosis): 0.0625 µg/mL (≈ 0.118 µM)
- MIC80 (Candida tropicalis): 0.0625 µg/mL (≈ 0.118 µM)
- MIC80 (Cryptococcus neoformans): 0.0625 µg/mL (≈ 0.118 µM)
- MIC80 (Candida albicans): 0.0625 µg/mL (≈ 0.118 µM)

SMILES: CC(=O)Nc1ccc(N2CCN(CC(O)(Cn3cncn3)c3ccc(F)cc3F)CC2)c(F)c1 (racemic)
- MIC80 (Aspergillus fumigatus): 4 µg/mL (≈ 8.43 µM)
- MIC80 (Trichophyton rubrum): 0.25 µg/mL (≈ 0.527 µM)
- MIC80 (Nannizzia gypsea): 1 µg/mL (≈ 2.11 µM)
- MIC80 [1]: 0.25 µg/mL (≈ 0.527 µM)
- MIC80 (Candida parapsilosis): 0.0625 µg/mL (≈ 0.132 µM)
- MIC80 (Candida tropicalis): 0.0625 µg/mL (≈ 0.132 µM)
- MIC80 (Cryptococcus neoformans): 1 µg/mL (≈ 2.11 µM)
- MIC80 (Candida albicans): 0.0625 µg/mL (≈ 0.132 µM)

SMILES: O=C(Nc1ccc(N2CCN(CC(O)(Cn3cncn3)c3ccc(F)cc3F)CC2)c(F)c1)C(F)(F)Cl (racemic)
- MIC80 (Aspergillus fumigatus): 1 µg/mL (≈ 1.84 µM)
- MIC80 (Trichophyton rubrum): 0.0039 µg/mL (≈ 0.00716 µM)
- MIC80 (Nannizzia gypsea): 0.0039 µg/mL (≈ 0.00716 µM)
- MIC80 [1]: 0.0156 µg/mL (≈ 0.0286 µM)
- MIC80 (Candida parapsilosis): 0.0039 µg/mL (≈ 0.00716 µM)
- MIC80 (Candida tropicalis): 0.0039 µg/mL (≈ 0.00716 µM)
- MIC80 (Cryptococcus neoformans): 0.0156 µg/mL (≈ 0.0286 µM)
- MIC80 (Candida albicans): 64 µg/mL (≈ 117 µM)

SMILES: O=C(Nc1ccc(N2CCN(CC(O)(Cn3cncn3)c3ccc(F)cc3F)CC2)c(F)c1)C(F)(F)F (racemic)
- MIC80 (Aspergillus fumigatus): 1 µg/mL (≈ 1.89 µM)
- MIC80 (Trichophyton rubrum): 0.0156 µg/mL (≈ 0.0295 µM)
- MIC80 (Nannizzia gypsea): > 64 µg/mL
- MIC80 [1]: 0.25 µg/mL (≈ 0.473 µM)
- MIC80 (Candida parapsilosis): 0.0039 µg/mL (≈ 0.00738 µM)
- MIC80 (Candida tropicalis): 0.0039 µg/mL (≈ 0.00738 µM)
- MIC80 (Cryptococcus neoformans): 0.0625 µg/mL (≈ 0.118 µM)
- MIC80 (Candida albicans): 0.0156 µg/mL (≈ 0.0295 µM)

SMILES: CCCCCCC(=O)Nc1ccc(N2CCN(CC(O)(Cn3cncn3)c3ccc(F)cc3F)CC2)c(F)c1 (racemic)
- MIC80 (Aspergillus fumigatus): 1 µg/mL (≈ 1.84 µM)
- MIC80 (Trichophyton rubrum): 0.0156 µg/mL (≈ 0.0286 µM)
- MIC80 (Nannizzia gypsea): 0.0625 µg/mL (≈ 0.115 µM)
- MIC80 [1]: 0.25 µg/mL (≈ 0.459 µM)
- MIC80 (Candida parapsilosis): 0.0625 µg/mL (≈ 0.115 µM)
- MIC80 (Candida tropicalis): 0.0625 µg/mL (≈ 0.115 µM)
- MIC80 (Cryptococcus neoformans): 0.0625 µg/mL (≈ 0.115 µM)
- MIC80 (Candida albicans): 0.00097 µg/mL (≈ 0.00178 µM)

SMILES: OC(Cn1cncn1)(Cn1cncn1)c1ccc(F)cc1F [FLUCONAZOLE]
- MIC80 (Aspergillus fumigatus): 64 µg/mL (≈ 209 µM)
- MIC80 (Trichophyton rubrum): 0.25 µg/mL (≈ 0.816 µM)
- MIC80 (Nannizzia gypsea): 0.25 µg/mL (≈ 0.816 µM)
- MIC80 [1]: 16 µg/mL (≈ 52.2 µM)
- MIC80 (Candida parapsilosis): 1 µg/mL (≈ 3.27 µM)
- MIC80 (Candida tropicalis): 1 µg/mL (≈ 3.27 µM)
- MIC80 (Cryptococcus neoformans): 1 µg/mL (≈ 3.27 µM)
- MIC80 (Candida albicans): 4 µg/mL (≈ 13.1 µM)

SMILES: CC(C)(C)C(=O)Nc1ccc(N2CCN(CC(O)(Cn3cncn3)c3ccc(F)cc3F)CC2)cc1 (racemic)
- MIC80 (Aspergillus fumigatus): 16 µg/mL (≈ 32.1 µM)
- MIC80 (Trichophyton rubrum): 0.0039 µg/mL (≈ 0.00782 µM)
- MIC80 (Nannizzia gypsea): 0.0156 µg/mL (≈ 0.0313 µM)
- MIC80 [1]: 1 µg/mL (≈ 2.01 µM)
- MIC80 (Candida parapsilosis): 0.0156 µg/mL (≈ 0.0313 µM)
- MIC80 (Candida tropicalis): 0.0156 µg/mL (≈ 0.0313 µM)
- MIC80 (Cryptococcus neoformans): 0.25 µg/mL (≈ 0.501 µM)
- MIC80 (Candida albicans): 0.0156 µg/mL (≈ 0.0313 µM)

SMILES: CCC(C)n1ncn(-c2ccc(N3CCN(c4ccc(OCC5COC(Cn6cncn6)(c6ccc(Cl)cc6Cl)O5)cc4)CC3)cc2)c1=O (configuration not stated) [ITRACONAZOLE]
- MIC80 (Aspergillus fumigatus): 1 µg/mL (≈ 1.42 µM)
- MIC80 (Trichophyton rubrum): 0.0156 µg/mL (≈ 0.0221 µM)
- MIC80 (Nannizzia gypsea): 0.0156 µg/mL (≈ 0.0221 µM)
- MIC80 [1]: 0.25 µg/mL (≈ 0.354 µM)
- MIC80 (Candida parapsilosis): 0.25 µg/mL (≈ 0.354 µM)
- MIC80 (Candida tropicalis): 0.25 µg/mL (≈ 0.354 µM)
- MIC80 (Cryptococcus neoformans): 1 µg/mL (≈ 1.42 µM)
- MIC80 (Candida albicans): 1 µg/mL (≈ 1.42 µM)

SMILES: C[C@@H]1[C@H](O)[C@@H](C)/C=C/C=C/C=C/C=C/C=C/C=C/C=C/[C@H](O[C@@H]2O[C@H](C)[C@@H](O)[C@H](N)[C@@H]2O)C[C@@H]2O[C@](O)(C[C@@H](O)C[C@@H](O)[C@H](O)CC[C@@H](O)C[C@@H](O)CC(=O)O[C@H]1C)C[C@H](O)[C@H]2C(=O)O [AMPHOTERICIN B]
- MIC80 (Aspergillus fumigatus): 4 µg/mL (≈ 4.33 µM)
- MIC80 (Trichophyton rubrum): 1 µg/mL (≈ 1.08 µM)
- MIC80 (Nannizzia gypsea): 0.0039 µg/mL (≈ 0.00422 µM)
- MIC80 [1]: 16 µg/mL (≈ 17.3 µM)
- MIC80 (Candida parapsilosis): 0.0156 µg/mL (≈ 0.0169 µM)
- MIC80 (Candida tropicalis): 0.0625 µg/mL (≈ 0.0676 µM)
- MIC80 (Cryptococcus neoformans): 1 µg/mL (≈ 1.08 µM)
- MIC80 (Candida albicans): 1 µg/mL (≈ 1.08 µM)

SMILES: O=C(CCl)Nc1ccc(N2CCN(CC(O)(Cn3cncn3)c3ccc(F)cc3F)CC2)c(F)c1 (racemic)
- MIC80 (Aspergillus fumigatus): 1 µg/mL (≈ 1.96 µM)
- MIC80 (Trichophyton rubrum): 0.0625 µg/mL (≈ 0.123 µM)
- MIC80 (Nannizzia gypsea): 0.0156 µg/mL (≈ 0.0307 µM)
- MIC80 [1]: 0.0625 µg/mL (≈ 0.123 µM)
- MIC80 (Candida parapsilosis): 0.0156 µg/mL (≈ 0.0307 µM)
- MIC80 (Candida tropicalis): 0.0156 µg/mL (≈ 0.0307 µM)
- MIC80 (Cryptococcus neoformans): 0.0625 µg/mL (≈ 0.123 µM)
- MIC80 (Candida albicans): 0.0039 µg/mL (≈ 0.00766 µM)

SMILES: CCCCC(=O)Nc1ccc(N2CCN(CC(O)(Cn3cncn3)c3ccc(F)cc3F)CC2)cc1 (racemic)
- MIC80 (Aspergillus fumigatus): 1 µg/mL (≈ 2.01 µM)
- MIC80 (Trichophyton rubrum): 0.0625 µg/mL (≈ 0.125 µM)
- MIC80 (Nannizzia gypsea): 0.25 µg/mL (≈ 0.501 µM)
- MIC80 [1]: 0.25 µg/mL (≈ 0.501 µM)
- MIC80 (Candida parapsilosis): 0.0625 µg/mL (≈ 0.125 µM)
- MIC80 (Candida tropicalis): 0.0625 µg/mL (≈ 0.125 µM)
- MIC80 (Cryptococcus neoformans): 0.25 µg/mL (≈ 0.501 µM)
- MIC80 (Candida albicans): 0.0156 µg/mL (≈ 0.0313 µM)

SMILES: CCCC(=O)Nc1ccc(N2CCN(CC(O)(Cn3cncn3)c3ccc(F)cc3F)CC2)cc1 (racemic)
- MIC80 (Aspergillus fumigatus): 4 µg/mL (≈ 8.26 µM)
- MIC80 (Trichophyton rubrum): 0.0625 µg/mL (≈ 0.129 µM)
- MIC80 (Nannizzia gypsea): 0.0625 µg/mL (≈ 0.129 µM)
- MIC80 [1]: 0.25 µg/mL (≈ 0.516 µM)
- MIC80 (Candida parapsilosis): 0.0156 µg/mL (≈ 0.0322 µM)
- MIC80 (Candida tropicalis): 0.0625 µg/mL (≈ 0.129 µM)
- MIC80 (Cryptococcus neoformans): 0.25 µg/mL (≈ 0.516 µM)
- MIC80 (Candida albicans): 0.00097 µg/mL (≈ 0.002 µM)

SMILES: CC(C)C(=O)Nc1ccc(N2CCN(CC(O)(Cn3cncn3)c3ccc(F)cc3F)CC2)c(F)c1 (racemic)
- MIC80 (Aspergillus fumigatus): > 64 µg/mL
- MIC80 (Trichophyton rubrum): 0.0625 µg/mL (≈ 0.124 µM)
- MIC80 (Nannizzia gypsea): 0.0625 µg/mL (≈ 0.124 µM)
- MIC80 [1]: 1 µg/mL (≈ 1.99 µM)
- MIC80 (Candida parapsilosis): 0.25 µg/mL (≈ 0.497 µM)
- MIC80 (Candida tropicalis): 4 µg/mL (≈ 7.96 µM)
- MIC80 (Cryptococcus neoformans): 16 µg/mL (≈ 31.8 µM)
- MIC80 (Candida albicans): 0.0625 µg/mL (≈ 0.124 µM)

SMILES: CCCCCC(=O)Nc1ccc(N2CCN(CC(O)(Cn3cncn3)c3ccc(F)cc3F)CC2)cc1 (racemic)
- MIC80 (Aspergillus fumigatus): > 64 µg/mL
- MIC80 (Trichophyton rubrum): 0.0625 µg/mL (≈ 0.122 µM)
- MIC80 (Nannizzia gypsea): 0.0625 µg/mL (≈ 0.122 µM)
- MIC80 [1]: 1 µg/mL (≈ 1.95 µM)
- MIC80 (Candida parapsilosis): 0.25 µg/mL (≈ 0.488 µM)
- MIC80 (Candida tropicalis): 0.25 µg/mL (≈ 0.488 µM)
- MIC80 (Cryptococcus neoformans): 1 µg/mL (≈ 1.95 µM)
- MIC80 (Candida albicans): 0.0156 µg/mL (≈ 0.0304 µM)
